Experiments:
[1] = Inhibition of Saccharomyces cerevisiae alpha-glucosidase using para-nitrophenyl-alpha-D-glucopyranoside as substrate preincubated for 5 mins followed by substrate addition and measured after 5 mins
Outline: (§1)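 Baker's yeast α-glucosidase (EC 3.2.1.20) in 100 mM phosphate buffer, pH 6.8. Compounds came from 5 mg/mL DMSO stocks and were incubated with enzyme for 5 min. p-Nitrophenyl-α-D-glucopyranoside (5 mM solution) was then added and incubated for 5 min, and absorbance read at 405 nm. Blanks with buffer in place of substrate gave background; acarbose served as positive control.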

Saccharomyces cerevisiae = test: Inhibition of Saccharomyces cerevisiae alpha-glucosidase using para-nitrophenyl-alpha-D-glucopyranoside as substrate preincubated for 5 mins followed by substrate addition and measured after 5 mins relative to control; set-up: concentration or dose not given beside the values; outline: as §1

| Compound | IC50 ([1]; read-out: IC50) [µM] | inhibition (Saccharomyces cerevisiae) [%] | IC50 [1] |
| --- | --- | --- | --- |
| COc1ccc(O)c(/C=N\NC(=O)c2ccc3ncccc3c2)c1 | 18.4 |  |  |
| O=C(N/N=C\c1ccc(O)cc1O)c1ccc2ncccc2c1 | 14.1 |  |  |
| Cc1cccc(C)c1/C=N\NC(=O)c1ccc2ncccc2c1 |  | < 50 | Not Active |
| O=C(N/N=C\c1cccc(O)c1)c1ccc2ncccc2c1 | 48.5 |  |  |
| COc1ccc(/C=N\NC(=O)c2ccc3ncccc3c2)cc1OC |  | < 50 | Not Active |
| O=C(N/N=C\c1ccccc1O)c1ccc2ncccc2c1 | 13.2 |  |  |
| O=C(N/N=C\c1ccc(O)c(O)c1)c1ccc2ncccc2c1 | 6.2 |  |  |
| COc1cccc(/C=N\NC(=O)c2ccc3ncccc3c2)c1 |  | < 50 | Not Active |
| O=C(N/N=C\c1ccc([N+](=O)[O-])cc1)c1ccc2ncccc2c1 |  | < 50 | Not Active |
| COc1ccc(/C=N\NC(=O)c2ccc3ncccc3c2)cc1O | 14.4 |  |  |
| O=C(N/N=C\c1ccccc1[N+](=O)[O-])c1ccc2ncccc2c1 | 37.6 |  |  |
| O=C(N/N=C\c1ccco1)c1ccc2ncccc2c1 | 28.6 |  |  |
| O=C(N/N=C\c1cccs1)c1ccc2ncccc2c1 | 35.7 |  |  |
| O=C(N/N=C\c1ccc(F)cc1)c1ccc2ncccc2c1 | 28.9 |  |  |
| O=C(N/N=C\c1cccc(F)c1)c1ccc2ncccc2c1 | 48.2 |  |  |
| O=C(N/N=C\c1ccc(O)cc1)c1ccc2ncccc2c1 | 23.5 |  |  |
| O=C(N/N=C\c1ccncc1)c1ccc2ncccc2c1 |  | < 50 | Not Active |
| O=C(N/N=C\c1cccnc1)c1ccc2ncccc2c1 |  | < 50 | Not Active |
| O=C(N/N=C\c1cccc(O)c1O)c1ccc2ncccc2c1 | 9.4 |  |  |
| COc1ccc(/C=N\NC(=O)c2ccc3ncccc3c2)cc1 |  | < 50 | Not Active |
| O=C(N/N=C\c1ccccn1)c1ccc2ncccc2c1 | 38.4 |  |  |
| O=C(N/N=C\c1ccccc1F)c1ccc2ncccc2c1 | 7.4 |  |  |
| O=C(N/N=C\c1cc(O)ccc1O)c1ccc2ncccc2c1 | 12.4 |  |  |
| O=C(N/N=C\c1cccc([N+](=O)[O-])c1)c1ccc2ncccc2c1 |  | < 50 | Not Active |
| COc1ccc(/C=N\NC(=O)c2ccc3ncccc3c2)c(O)c1 | 21.6 |  |  |
